This is an account of results in ChEMBL document CHEMBL1123740, “Potential anti-AIDS drugs. 2',3'-Dideoxycytidine analogues” (1987).

Molecules are shown by their SMILES.

The test system of experiment [1] is ATH-8 cell line. The experiment can be described thus: (§1) Compound was evaluated for cytotoxicity by HIV cytopathic effect assay performed with ATH8 cells at a concentration of 10(uM). The class given is functional, Homo sapiens. In a few lines: (§2)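 Uninfected control ATH8 cells (2×10^5) were polybrene-treated and cultured in 2 mL IL-2-containing medium with or without compound at 37 °C in 5% CO2. Viable cells were counted by trypan blue exclusion on a hemocytometer at days 5–7. % cytotoxicity = 100 × [1 − (viable cells with nucleoside ÷ viable cells cultured alone)].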
For orientation: Cytopathic effects are the visible damage that an infection or toxin causes in cultured cells.

Experiment [2] relates to ATH-8 cell line. The experiment can be described thus: Compound was evaluated for cytotoxicity by HIV cytopathic effect assay performed with ATH8 cells at a concentration of 100(uM). Format: functional, Homo sapiens. The method, boiled down: as §2
The nature of experiment [3]: Compound was evaluated for the protective effect against HTLV-III/LAV (HIV) pathogenesis at a concentration of 100(uM). The class given is functional. In a few lines:
(§3)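 ATH8 cells (2×10^5) were polybrene-treated, then exposed to HTLV-IIIB (2000 virus particles/cell) for 45 min. They were resuspended in 2 mL IL-2-containing medium with or without compound and incubated at 37 °C in 5% CO2. Viable cells were counted by trypan blue exclusion on days 5–7. % protection compared infected treated, infected untreated, and uninfected cells.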

In experiment [4] the test system is ATH-8 cell line. Description: Compound was evaluated for cytotoxicity by HIV cytopathic effect assay performed with ATH8 cells at a concentration of 2(uM). The class given is functional, Homo sapiens. The method, boiled down: as §2
Experiment [5] is described as follows: Compound was evaluated for the protective effect against HTLV-III/LAV (HIV) pathogenesis at a concentration of 2(uM). The class given is functional. In a few lines:
as §3

A short description of experiment [6]: Compound was evaluated for the protective effect against HTLV-III/LAV (HIV) pathogenesis at a concentration of 10(uM). The class given is functional. The method, boiled down:
as §3

Experiment [7] has as its system ATH-8 cell line. The experiment can be described thus: Compound was evaluated for cytotoxicity by HIV cytopathic effect assay performed with ATH8 cells at a concentration of 2000(uM). Format: functional, Homo sapiens. The method, boiled down: as §2
A short description of experiment [8]: Compound was evaluated for the protective effect against HTLV-III/LAV (HIV) pathogenesis at a concentration of 500(uM). The class given is functional. In a few lines: as §3
A short description of experiment [9]: Compound was evaluated for the protective effect against HTLV-III/LAV (HIV) pathogenesis at a concentration of 200(uM). The class given is functional. In a few lines: as §3
Experiment [10] in a line: Compound was evaluated for the protective effect against HTLV-III/LAV (HIV) pathogenesis at a concentration of 1000(uM). Format: functional. The method, boiled down:
as §3

Experiment [11] deals with ATH-8 cell line. The experiment can be described thus: Compound was evaluated for cytotoxicity by HIV cytopathic effect assay performed with ATH8 cells at a concentration of 1000(uM). Format: functional, Homo sapiens. In a few lines:
as §2

A short description of experiment [12]: Compound was evaluated for the protective effect against HTLV-III/LAV (HIV) pathogenesis at a concentration of 2000(uM). The class given is functional. In a few lines:
as §3

Experiment [13] has as its system ATH-8 cell line. Description: Compound was evaluated for cytotoxicity by HIV cytopathic effect assay performed with ATH8 cells at a concentration of 500(uM). The class given is functional, Homo sapiens. The method, boiled down:
as §2

Experiment [14] relates to ATH-8 cell line. Described as §1. The class given is functional. The method, boiled down: as §2
Experiment [15] concerns ATH-8 cell line. Description: Compound was evaluated for cytotoxicity by HIV cytopathic effect assay performed with ATH8 cells at a concentration of 200(uM). Format: functional, Homo sapiens. In a few lines: as §2
The subject of experiment [16] is ATH-8 cell line. The experiment can be described thus: Compound was evaluated for cytotoxicity by HIV cytopathic effect assay performed with ATH8 cells at a concentration of 50(uM). Format: functional, Homo sapiens. In a few lines: as §2
The nature of experiment [17]: Compound was evaluated for the protective effect against HTLV-III/LAV (HIV) pathogenesis at a concentration of 50(uM). Format: functional. In a few lines: as §3
Experiment [18] is described as follows: Compound was evaluated for the protective effect against HTLV-III/LAV (HIV) pathogenesis at a concentration of 0.5(uM). Format: functional. The method, boiled down: as §3
The subject of experiment [19] is ATH-8 cell line. Description: Compound was evaluated for cytotoxicity by HIV cytopathic effect assay performed with ATH8 cells at a concentration of 0.05(uM). Format: functional, Homo sapiens. In a few lines:
as §2

Experiment [20] concerns ATH-8 cell line. Description: Compound was evaluated for cytotoxicity by HIV cytopathic effect assay performed with ATH8 cells at a concentration of 5(uM). The class given is functional, Homo sapiens. The method, boiled down:
as §2

Experiment [21] is described as follows: Compound was evaluated for the protective effect against HTLV-III/LAV (HIV) pathogenesis at a concentration of 0.05(uM). The class given is functional. In a few lines:
as §3

The nature of experiment [22]: Compound was evaluated for the protective effect against HTLV-III/LAV (HIV) pathogenesis at a concentration of 5(uM). Format: functional. The method, boiled down: as §3
In experiment [23] the test system is ATH-8 cell line. The experiment can be described thus: Compound was evaluated for cytotoxicity by HIV cytopathic effect assay performed with ATH8 cells at a concentration of 0.5(uM). The class given is functional, Homo sapiens. In a few lines:
as §2

The test system of experiment [24] is ATH-8 cell line. Description: Compound was evaluated for cytotoxicity by HIV cytopathic effect assay performed with ATH8 cells at a concentration of 1(uM). The class given is functional, Homo sapiens. In a few lines: as §2
Experiment [25] is described as follows: Compound was evaluated for the protective effect against HTLV-III/LAV (HIV) pathogenesis at a concentration of 1(uM). The class given is functional. In a few lines: as §3
Experiment [26] is described as follows: Compound was evaluated for the protective effect against HTLV-III/LAV (HIV) pathogenesis at a concentration of 30(uM). The class given is functional. The method, boiled down:
as §3

The test system of experiment [27] is ATH-8 cell line. Description: Compound was evaluated for cytotoxicity by HIV cytopathic effect assay performed with ATH8 cells at a concentration of 30(uM). Format: functional, Homo sapiens. The method, boiled down: as §2

In the case of `Cc1cn(C2CCC(CO)O2)c(=O)nc1N` (stereo unspecified), the Cytotoxicity in the experiment on ATH-8 cell line [1] stood at 27%; with ATH-8 cell line [2] it was 44%; in the experiment with ATH-8 cell line [4], 23%. Further, the values for the Protective effect in experiment [3], in experiment [5] and in [6] were 3%, 2% and 7%, respectively.
Turning to `Cc1cn([C@H]2C=C[C@@H](CO)O2)c(=O)[nH]c1=O` [STAVUDINE], the Cytotoxicity came out at 53% in the experiment on ATH-8 cell line [7]; 40% in the experiment with ATH-8 cell line [11]; 13% in the experiment with ATH-8 cell line [2]; 30% with ATH-8 cell line [13]; 8% with ATH-8 cell line [14]; 6% in the experiment on ATH-8 cell line [15]. In addition, the Cytotoxicity with ATH-8 cell line [16] is on record as 8%. The Protective effect was 68% in experiment [8]; 77% in experiment [9]; 46% in experiment [10]; 43% in experiment [12]; 19% in experiment [3]; 3% in experiment [6]. Also, in experiment [17], the Protective effect came to 9%.
Take `Nc1ccn([C@H]2CC[C@@H](CO)O2)c(=O)n1` [ZALCITABINE]: the Protective effect in experiment [18] is 97%; in [21], 18%; in experiment [22], 100%; in experiment [17], 77%. In addition, the Cytotoxicity came to 0% with ATH-8 cell line [19], 0% with ATH-8 cell line [20], 0% with ATH-8 cell line [23] and 30% in the experiment with ATH-8 cell line [16].
In the case of `Nc1ncnc2c1ncn2[C@H]1CC[C@@H](CO)O1`, the Cytotoxicity amounted to 0% in the experiment on ATH-8 cell line [1]; 0% in the experiment on ATH-8 cell line [24]; 0% with ATH-8 cell line [2]; 6% with ATH-8 cell line [20]; 0% in the experiment on ATH-8 cell line [15]; 0% in the experiment on ATH-8 cell line [16]. In addition, the Protective effect in experiment [9] amounted to 100%; in experiment [3] it was 100%; in experiment [22] it was 98%; in experiment [25] it was 42%; in experiment [6], 100%; in experiment [17], 100%.
For the compound `Nc1ncn(C2CCC(CO)O2)c(=O)n1` (stereo unspecified), the results for the Cytotoxicity in the experiment with ATH-8 cell line [1], with ATH-8 cell line [24] and in the experiment on ATH-8 cell line [16] were 19%, 13% and 62%, respectively. Also, the Protective effect came to 16% in experiment [25], 58% in [6] and 38% in [17].
In the case of `Nc1nc(=O)n(C2CCC(CO)O2)cc1Br` (stereo unspecified), the Protective effect in experiment [26] was determined as 5%; in experiment [9], 0%; in [25] it was 6%; in [6] it was 8%. For the same compound, the Cytotoxicity in the experiment on ATH-8 cell line [1] is given as 14%; with ATH-8 cell line [24] it was 14%; with ATH-8 cell line [27] it was 2%; in the experiment on ATH-8 cell line [15], 0%.
Consider `Nc1nc(=O)n([C@@H]2CC[C@H](CO)O2)cc1F`, for which the Protective effect was determined as 100% in [18], 5% in [21], 100% in [22] and 88% in experiment [17]. The Cytotoxicity was determined as 5% in the experiment with ATH-8 cell line [19], 0% in the experiment with ATH-8 cell line [20], 0% in the experiment with ATH-8 cell line [23] and 9% in the experiment on ATH-8 cell line [16].
As for `Nc1ncnc2c1ncn2C1CCC(COP(=O)([O-])[O-])O1.[Na+].[Na+]` (stereo unspecified), the Cytotoxicity is given as 6% in the experiment on ATH-8 cell line [1]; 2% with ATH-8 cell line [24]; 0% with ATH-8 cell line [2]; 10% with ATH-8 cell line [20]; 5% with ATH-8 cell line [15]; 4% in the experiment on ATH-8 cell line [16]. Also, the Protective effect in [9] amounted to 100%; in experiment [3], 100%; in experiment [22], 91%; in [25], 25%; in experiment [6], 100%; in experiment [17], 83%.
As for `Cc1cn(C2CCC(COP(=O)([O-])[O-])O2)c(=O)[nH]c1=O.[Na+].[Na+]` (stereo unspecified), the Cytotoxicity in the experiment on ATH-8 cell line [1] came out at 9%; in the experiment on ATH-8 cell line [15], 10%; in the experiment on ATH-8 cell line [16], 9%. The values for the Protective effect in experiment [9], in experiment [6] and in experiment [17] were 15%, 7% and 18%, respectively.
Consider `N.N.Nc1ccn(C2CCC(COP(=O)(O)O)O2)c(=O)n1` (stereo unspecified), for which the Protective effect in [18] was found to be 13%; in experiment [5] it was 9%; in experiment [6], 74%. Also, the Cytotoxicity in the experiment with ATH-8 cell line [1] turned out to be 0%; in the experiment on ATH-8 cell line [4], 7%; in the experiment on ATH-8 cell line [23], 0%.
